For 22 compounds, IC50 results are on record in ChEMBL document CHEMBL1147812 (J Med Chem, 2006).

Chain of Neuronal acetylcholine receptor; alpha4/beta2 (P09483 whole entry): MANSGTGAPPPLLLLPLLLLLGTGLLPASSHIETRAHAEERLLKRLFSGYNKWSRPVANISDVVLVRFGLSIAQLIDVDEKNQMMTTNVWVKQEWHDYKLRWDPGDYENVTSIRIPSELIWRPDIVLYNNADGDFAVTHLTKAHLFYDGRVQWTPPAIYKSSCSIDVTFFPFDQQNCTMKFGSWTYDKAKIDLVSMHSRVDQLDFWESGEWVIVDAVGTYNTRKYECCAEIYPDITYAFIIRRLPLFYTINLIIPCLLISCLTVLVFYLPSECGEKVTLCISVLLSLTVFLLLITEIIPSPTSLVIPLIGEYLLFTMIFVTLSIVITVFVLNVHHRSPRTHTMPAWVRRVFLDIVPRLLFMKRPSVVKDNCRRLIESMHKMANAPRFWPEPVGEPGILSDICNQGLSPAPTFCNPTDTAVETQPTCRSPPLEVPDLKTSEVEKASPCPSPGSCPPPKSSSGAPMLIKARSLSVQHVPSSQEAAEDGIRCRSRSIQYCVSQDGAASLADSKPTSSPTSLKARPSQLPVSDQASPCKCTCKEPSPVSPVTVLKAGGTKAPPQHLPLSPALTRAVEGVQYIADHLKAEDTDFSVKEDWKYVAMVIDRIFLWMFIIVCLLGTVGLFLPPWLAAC
Chain of Neuronal acetylcholine receptor; alpha4/beta2 (P12390 whole entry): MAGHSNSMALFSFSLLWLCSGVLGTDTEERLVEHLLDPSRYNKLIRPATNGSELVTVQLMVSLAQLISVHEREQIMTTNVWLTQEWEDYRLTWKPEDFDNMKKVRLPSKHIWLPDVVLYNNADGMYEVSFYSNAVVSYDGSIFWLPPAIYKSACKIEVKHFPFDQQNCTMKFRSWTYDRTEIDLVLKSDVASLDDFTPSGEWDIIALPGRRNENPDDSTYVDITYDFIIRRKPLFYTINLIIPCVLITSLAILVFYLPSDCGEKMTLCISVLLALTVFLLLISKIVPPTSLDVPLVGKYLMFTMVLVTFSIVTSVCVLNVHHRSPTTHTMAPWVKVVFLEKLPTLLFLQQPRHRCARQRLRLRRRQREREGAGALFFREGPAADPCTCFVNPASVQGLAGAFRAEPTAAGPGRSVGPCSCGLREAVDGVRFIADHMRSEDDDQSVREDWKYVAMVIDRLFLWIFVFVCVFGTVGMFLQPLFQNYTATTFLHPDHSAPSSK

The experiment addresses Neuronal acetylcholine receptor; alpha4/beta2 (Rattus norvegicus, UniProt P09483+P12390). The experiment is described as follows: Inhibition of [3H]cytisine binding to alpha4beta2 nACHR in Wistar rat cerebral cortical membrane. An outline of the steps:
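Male Wistar rat (150-250 g) cerebral cortex homogenized at 0-4 °C in 50 mM Tris HCl pH 7.4 with 120 mM NaCl, 5 mM KCl, 1 mM MgCl₂, 2.5 mM CaCl₂, then washed twice by centrifugation at 27 000g. Membranes incubated with test drug and 1 nM ³H-cytisine (final) for 90 min at 2 °C. Nonspecific binding defined with 100 µM (-)-nicotine. Bound label collected on GF/C filters and counted by liquid scintillation.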
For the compound `c1ncc(N2CCCNCC2)cc1C1CC1`, the IC50 amounted to 5.8 nM.
For the compound `C=COc1cncc(N2CCNCC2)c1`, the IC50 came out at 190 nM. This IC50 is about 33-fold higher than that of the compound before.
As for `Oc1cc(N2CCCNCC2)cnc1I`, the figure is 22 nM; as for `C/C=C\Oc1cncc(N2CCCNCC2)c1`, 1.3 nM; as for `C=COc1cc(N2CCCNCCC2)cnc1Br`, 0.38 nM.
As for `Brc1ccc(N2CCNCC2)cn1`, the figure is 180 nM; as for `Clc1cncc(N2CCCNCCC2)c1`, 2 nM; as for `Cc1ncc(N2CCNCC2)cc1Cl`, 520 nM.
`Clc1ncc(N2CCCNCC2)cc1Br` displayed an IC50 of 1.4 nM.
As for `c1cncc(N2CCCNCCC2)c1`, the figure is 0.9 nM; as for `Brc1ccc(N2CCCNCCC2)cn1`, 0.45 nM.
`Clc1ncc(N2CCNCC2)cc1Br` came in with an IC50 of 230 nM.
The result for `Clc1cc(N2CCCNCC2)cnc1Br` reads 1.4 nM.
The result for `C#Cc1cncc(N2CCNCC2)c1` reads 110 nM.
`C=COc1cc(N2CCCNCC2)cnc1Br` displayed an IC50 of 0.64 nM.
The result for `COc1cncc(N2CCNCC2)c1` reads 500 nM; that for `Brc1cncc(N2CCCNCCC2)c1`, 2.8 nM; that for `C/C=C\Oc1cncc(N2CCC3CCC(C2)N3)c1` (racemic), 1.9 nM.
Consider `CCOc1cncc(N2CCC3CCC(C2)N3)c1` (racemic), for which the IC50 was 6.5 nM.
The result for `Clc1cncc(OC2CCCNC2)c1` (racemic) reads 240 nM; that for `COc1cncc(N2C3CCNCC2CC3)c1` (racemic), 10 nM.
As for `C/C=C\Oc1cncc(N2C3CCNCC2CC3)c1` (racemic), the figure is 3.1 nM.
